From ChEMBL document CHEMBL4049434, “Radiolabeled Dibenzodiazepinone-Type Antagonists Give Evidence of Dualsteric Binding at the M2 Muscarinic Acetylcholine Receptor” (J Med Chem, 2017) come the findings set out here.

The target in test [1] is T1, Muscarinic acetylcholine receptor M1 (Homo sapiens, UniProt P11229).
T1 sequence (P11229 whole entry): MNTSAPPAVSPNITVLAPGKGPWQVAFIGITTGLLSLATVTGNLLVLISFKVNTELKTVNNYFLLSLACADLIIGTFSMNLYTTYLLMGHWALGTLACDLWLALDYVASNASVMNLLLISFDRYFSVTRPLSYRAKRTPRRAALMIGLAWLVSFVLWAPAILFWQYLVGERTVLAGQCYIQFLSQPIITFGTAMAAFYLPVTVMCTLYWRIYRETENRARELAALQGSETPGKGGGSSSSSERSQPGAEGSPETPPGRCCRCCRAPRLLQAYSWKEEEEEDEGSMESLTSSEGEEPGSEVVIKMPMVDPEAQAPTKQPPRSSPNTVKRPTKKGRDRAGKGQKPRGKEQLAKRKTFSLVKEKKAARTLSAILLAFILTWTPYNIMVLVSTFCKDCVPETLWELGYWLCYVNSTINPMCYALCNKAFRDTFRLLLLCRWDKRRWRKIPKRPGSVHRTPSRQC
Nature of the test: Displacement of [3H]NMS from human muscarinic acetylcholine receptor M1 expressed in CHOK9 cells after 3 hrs by liquid scintillation counting assay. Format: cell-based.

In test [2] the target is T2, Muscarinic acetylcholine receptor M5 (Homo sapiens, UniProt P08912).
T2 sequence (P08912 whole entry): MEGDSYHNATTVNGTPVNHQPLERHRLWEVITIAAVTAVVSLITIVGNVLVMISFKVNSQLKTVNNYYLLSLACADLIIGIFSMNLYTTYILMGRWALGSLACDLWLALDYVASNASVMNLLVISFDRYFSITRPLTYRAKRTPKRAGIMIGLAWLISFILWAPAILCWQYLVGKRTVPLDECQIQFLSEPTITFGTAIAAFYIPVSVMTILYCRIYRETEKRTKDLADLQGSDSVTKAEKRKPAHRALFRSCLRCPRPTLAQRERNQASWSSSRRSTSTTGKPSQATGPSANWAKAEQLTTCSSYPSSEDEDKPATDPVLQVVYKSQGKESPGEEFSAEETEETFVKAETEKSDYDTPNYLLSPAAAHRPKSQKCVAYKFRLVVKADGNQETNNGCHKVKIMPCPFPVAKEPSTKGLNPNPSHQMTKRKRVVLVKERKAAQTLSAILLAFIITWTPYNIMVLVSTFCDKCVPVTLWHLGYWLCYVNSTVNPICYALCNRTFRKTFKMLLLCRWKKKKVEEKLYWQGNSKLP
Nature of the test: Displacement of [3H]NMS from human muscarinic acetylcholine receptor M5 expressed in CHOK9 cells after 3 hrs by liquid scintillation counting assay. It is filed as cell-based. Background: Loss of bound radioactivity is the signal in a displacement assay; it reports binding, not function.

For test [3], the target named is T3, Muscarinic acetylcholine receptor M2 (Homo sapiens, UniProt P08172).
T3 sequence (P08172 whole entry): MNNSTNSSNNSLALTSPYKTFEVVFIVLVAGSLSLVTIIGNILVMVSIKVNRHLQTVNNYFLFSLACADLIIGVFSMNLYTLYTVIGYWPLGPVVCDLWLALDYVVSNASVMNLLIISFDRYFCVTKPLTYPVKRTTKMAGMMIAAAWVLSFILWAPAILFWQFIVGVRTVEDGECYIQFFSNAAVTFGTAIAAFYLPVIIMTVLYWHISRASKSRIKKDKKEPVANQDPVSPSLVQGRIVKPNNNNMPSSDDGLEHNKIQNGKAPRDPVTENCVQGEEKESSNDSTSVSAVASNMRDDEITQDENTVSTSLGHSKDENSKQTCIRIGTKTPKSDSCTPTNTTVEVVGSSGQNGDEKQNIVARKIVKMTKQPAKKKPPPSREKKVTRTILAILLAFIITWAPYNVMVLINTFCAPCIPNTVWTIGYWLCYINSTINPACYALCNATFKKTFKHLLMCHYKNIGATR
Nature of the test: Displacement of [3H]NMS from human muscarinic acetylcholine receptor M2 expressed in CHOK9 cells after 3 hrs by liquid scintillation counting assay. The note with it: read-out: pKi (converted). Format: cell-based.

Test [4] concerns the target T3, Muscarinic acetylcholine receptor M2. Nature of the test: Displacement of [3H]UNSW-MK259 from human muscarinic acetylcholine receptor M2 expressed in CHOK9 cells after 3 hrs by liquid scintillation counting assay. It is filed as cell-based.
Test [5] concerns the target T4, Muscarinic acetylcholine receptor M2 (Homo sapiens) (UniProt P08172).
T4 sequence (whole entry): T3 sequence (P08172 whole entry)
Nature of the test: Antagonist activity at human muscarinic acetylcholine receptor M2 expressed in HEK293 cells coexpressing HA tagged Galpha-protein qi5 assessed as inhibition of 0.3 uM carbachol-induced IP1 accumulation preincubated for 30 mins followed by carbachol addition measured after 1 hr by HTRF assay. Format: functional, cell-based. In short, it runs like this: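 HEK-293 transiently cotransfected with human M2R and Gαqi5-HA. Cells preincubated 30 min with antagonist, then carbachol added (final 0.1, 0.3, 1 or 10 μM), 1 h at 37 °C. IP1 detected by HTRF (620/670 nm emission, 330 nm excitation). At least four independent experiments, each in duplicate.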
For orientation: In TR-FRET formats the signal depends on donor and acceptor labels being close together.

Test [6] deals with T4, Muscarinic acetylcholine receptor M2 (Homo sapiens). Nature of the test: Binding affinity to human muscarinic acetylcholine receptor M2 expressed in CHOK9 cells assessed as dissociation rate constant after 105 mins by liquid scintillation counting assay. Format: cell-based. The note with it: tested as the 3H-labelled form.
Test [7] has the same target. Nature of the test: Binding affinity to human muscarinic acetylcholine receptor M2 expressed in CHOK9 cells assessed as dissociation half life after 105 mins by liquid scintillation counting assay. The note with it: tested as the 3H-labelled form. Format: cell-based.
For test [8], the target named is T5, Muscarinic acetylcholine receptor M4 (Homo sapiens, UniProt P08173).
T5 sequence (P08173 whole entry): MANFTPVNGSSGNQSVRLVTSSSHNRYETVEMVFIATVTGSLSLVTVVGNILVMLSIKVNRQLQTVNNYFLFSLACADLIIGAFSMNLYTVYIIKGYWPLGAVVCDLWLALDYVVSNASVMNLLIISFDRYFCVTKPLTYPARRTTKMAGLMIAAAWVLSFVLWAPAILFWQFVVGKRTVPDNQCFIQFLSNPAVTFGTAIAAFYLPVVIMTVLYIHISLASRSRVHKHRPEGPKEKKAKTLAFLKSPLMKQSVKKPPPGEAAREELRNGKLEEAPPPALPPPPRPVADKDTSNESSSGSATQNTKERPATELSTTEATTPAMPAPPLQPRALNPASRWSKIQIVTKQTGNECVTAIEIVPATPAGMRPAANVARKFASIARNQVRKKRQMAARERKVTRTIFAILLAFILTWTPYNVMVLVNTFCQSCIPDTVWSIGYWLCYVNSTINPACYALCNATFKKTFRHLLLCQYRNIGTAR
Nature of the test: Displacement of [3H]NMS from human muscarinic acetylcholine receptor M4 expressed in CHOK9 cells after 3 hrs by liquid scintillation counting assay. Format: cell-based.

Test [9] deals with Muscarinic acetylcholine receptor M3 (Homo sapiens, UniProt P20309). Nature of the test: Displacement of [3H]NMS from human muscarinic acetylcholine receptor M3 expressed in CHOK9 cells after 3 hrs by liquid scintillation counting assay. Format: cell-based.
Chain of Muscarinic acetylcholine receptor M3 (P20309 whole entry): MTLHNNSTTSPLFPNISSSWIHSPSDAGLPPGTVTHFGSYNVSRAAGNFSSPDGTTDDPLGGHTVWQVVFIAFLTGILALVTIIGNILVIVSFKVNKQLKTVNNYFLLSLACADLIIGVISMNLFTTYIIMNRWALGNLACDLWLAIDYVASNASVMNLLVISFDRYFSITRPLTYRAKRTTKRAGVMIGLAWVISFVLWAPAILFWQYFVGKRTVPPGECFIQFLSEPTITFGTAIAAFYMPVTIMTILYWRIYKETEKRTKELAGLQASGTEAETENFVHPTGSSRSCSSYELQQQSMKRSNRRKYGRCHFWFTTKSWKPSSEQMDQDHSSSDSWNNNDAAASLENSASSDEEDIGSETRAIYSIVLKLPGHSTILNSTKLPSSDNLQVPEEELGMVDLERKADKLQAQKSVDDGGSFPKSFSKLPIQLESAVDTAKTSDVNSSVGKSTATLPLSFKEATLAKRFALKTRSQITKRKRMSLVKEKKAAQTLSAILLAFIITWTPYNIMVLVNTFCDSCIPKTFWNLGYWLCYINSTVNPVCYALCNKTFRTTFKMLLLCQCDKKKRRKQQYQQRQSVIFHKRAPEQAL
The target in test [10] is T4, Muscarinic acetylcholine receptor M2 (Homo sapiens). Nature of the test: Binding affinity to human muscarinic acetylcholine receptor M2 expressed in CHOK9 cell homogenate after 2 hrs by liquid scintillation counting assay. Particulars: tested as the 3H-labelled form. In short, it runs like this: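 CHO-hM2 cell homogenates (25–30 μg protein/well) in L15 medium with 1% BSA, 23 ± 1 °C, 2 h with tritiated dimeric radioligand. Competition used 0.5 nM radioligand; additional 0.4, 1, 2 and 4 nM in W84 experiments. […] Four-parameter logistic fits; at least three experiments in triplicate.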

The target is the same in test [11]. Nature of the test: Binding affinity to human muscarinic acetylcholine receptor M2 expressed in CHOK9 cell suspension at Kd in presence of 500-fold excess atropine after 2 hrs by liquid scintillation counting assay relative to control. Particulars: tested as the 3H-labelled form.

Usually pKb stands for the Kb on a negative log10 scale, so that one unit is a factor of ten. For `CCC(=O)NCc1cc(C(=O)NCCNC(=O)CCc2cn(CCCCC3CCN(CC(=O)N4c5ccccc5NC(=O)c5ccccc54)CC3)cn2)cc(C(=O)NCCNC(=O)CCc2cn(CCCCC3CCN(CC(=O)N4c5ccccc5NC(=O)c5ccccc54)CC3)cn2)c1.O=C(O)C(F)(F)F.O=C(O)C(F)(F)F.O=C(O)C(F)(F)F.O=C(O)C(F)(F)F`, the Ki was 1.51 nM in [1]; 22.9 nM in [2]; 0.407 nM in test [3]; 0.107 nM in [4]; 0.468 nM in [8]; 15.5 nM in [9]. Moreover, the inhibition entry in test [5] is “Dose-dependent effect”. The pKb in test [5] is 7.36. Besides, the K in test [6] turned out to be 0.011 min⁻¹. Moreover, the T1/2 in [7] was 1.1 h. Also, in test [10], the Bmax (disintegrations/minute) came to 620. Moreover, the Activity in [11] was less than 15%.
